Reference: ChEMBL document CHEMBL1125205, “Phosphorus-containing inhibitors of HMG-CoA reductase. 2. Synthesis and biological activities of a series of substituted pyridines containing a hydroxyphosphinyl moiety” (J Med Chem, 1991)

Target: T1, 3-hydroxy-3-methylglutaryl-coenzyme A reductase (Rattus norvegicus, UniProt P51639)
T1 sequence (P51639 whole entry): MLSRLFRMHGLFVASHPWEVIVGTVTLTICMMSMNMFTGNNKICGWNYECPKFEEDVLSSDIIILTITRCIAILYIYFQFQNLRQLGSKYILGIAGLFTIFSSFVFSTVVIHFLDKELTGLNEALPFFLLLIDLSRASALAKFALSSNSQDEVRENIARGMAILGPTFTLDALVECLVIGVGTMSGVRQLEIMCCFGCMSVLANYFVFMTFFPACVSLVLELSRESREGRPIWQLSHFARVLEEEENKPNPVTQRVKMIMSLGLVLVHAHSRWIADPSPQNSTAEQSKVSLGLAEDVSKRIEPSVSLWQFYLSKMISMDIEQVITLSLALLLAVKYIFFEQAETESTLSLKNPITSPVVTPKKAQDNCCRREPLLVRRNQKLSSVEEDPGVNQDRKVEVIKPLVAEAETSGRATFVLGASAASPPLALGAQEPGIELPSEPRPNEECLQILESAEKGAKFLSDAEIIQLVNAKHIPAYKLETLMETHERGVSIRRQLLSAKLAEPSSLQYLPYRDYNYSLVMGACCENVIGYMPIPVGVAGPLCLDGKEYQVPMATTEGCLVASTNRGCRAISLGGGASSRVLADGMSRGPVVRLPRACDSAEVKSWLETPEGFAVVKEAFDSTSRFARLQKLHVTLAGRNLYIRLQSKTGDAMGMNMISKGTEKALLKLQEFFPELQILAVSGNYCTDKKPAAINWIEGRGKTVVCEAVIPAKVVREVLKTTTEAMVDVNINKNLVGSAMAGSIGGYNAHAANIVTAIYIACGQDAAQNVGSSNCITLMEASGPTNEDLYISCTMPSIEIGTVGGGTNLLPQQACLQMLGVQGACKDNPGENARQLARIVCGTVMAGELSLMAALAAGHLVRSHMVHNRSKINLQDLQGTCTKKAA
Test: The compound was tested in vitro for inhibition of rat hepatic HMG-CoA reductase.
Assay type: functional
Conditions: read-out: I50
In short: (§1)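 Enzyme source: hepatic microsomes from cholestyramine-fed Sprague-Dawley rats. Final assay conditions: 0.04 M potassium phosphate pH 7.2, KCl, sucrose, EDTA, 10 mM DTT, 1% DMSO, 50-200 µg microsomal protein. Microsomes were preincubated with 2.7 mM NADPH for 15 min at 37 °C, then with compound for 15 min. 100 µM 14C-[D,L]-HMG-CoA was then added for 20 min at 37 °C. Read-out: 14C-mevalonate, corrected by 3H-mevalonate recovery. I50 taken from composite dose-response regressions, 2-5 experiments.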

IC50 [µM]	SMILES
0.0127	CC(C)c1nc(-c2ccccc2)cc(-c2ccc(F)cc2)c1COP(=O)(O)C[C@H](O)CC(=O)O
0.0013	Cc1c(-c2ccccc2)nc(C2CC2)c(COP(=O)(O)C[C@H](O)CC(=O)O)c1-c1ccc(F)cc1
0.0051	Cc1c(-c2ccccc2)nc(C(C)C)c(COP(=O)(O)C[C@H](O)CC(=O)O)c1-c1ccc(F)cc1
0.0194	CCc1nc(-c2ccccc2)c(C)c(-c2ccc(F)cc2)c1COP(=O)(O)C[C@H](O)CC(=O)O
0.0012	CC(C)c1nc2c(c(-c3ccc(F)cc3)c1COP(=O)(O)C[C@H](O)CC(=O)O)CCCc1ccccc1-2
0.029	O=C(O)C[C@@H](O)CP(=O)(O)OCc1c(-c2ccc(F)cc2)cc(-c2ccccc2)nc1C1CC1
1.3	Cc1nc(-c2ccccc2)c(C)c(-c2ccc(F)cc2)c1COP(=O)(O)C[C@H](O)CC(=O)O
0.0014	CC(C)c1nc(C(C)(C)C)cc(-c2ccc(F)cc2)c1COP(=O)(O)C[C@H](O)CC(=O)O
0.0025	CCc1c(-c2ccccc2)nc(C(C)C)c(COP(=O)(O)C[C@H](O)CC(=O)O)c1-c1ccc(F)cc1

Target: T1, 3-hydroxy-3-methylglutaryl-coenzyme A reductase
Test: In vitro for inhibition of rat HMG-CoA reductase.
Conditions: read-out: I50
In short: as §1

IC50 [µM]	SMILES
0.0144	CC(C)c1nc2c(c(-c3ccc(F)cc3)c1C#CP(=O)(O)C[C@H](O)CC(=O)O)CCCc1ccccc1-2
0.0098	CC(C)c1nc(-c2ccccc2)c(C(C)C)c(-c2ccc(F)cc2)c1C#CP(=O)(O)C[C@H](O)CC(=O)O
0.0684	CC(C)(C)c1nc(-c2ccccc2)cc(-c2ccc(F)cc2)c1C#CP(=O)(O)C[C@H](O)CC(=O)O
0.0326	Cc1ccccc1-c1cc(-c2ccc(F)cc2)c(C#CP(=O)(O)C[C@H](O)CC(=O)O)c(C(C)C)n1
0.181	CC(C)c1nc(-c2ccccc2)cc(-c2ccc(F)cc2)c1CCP(=O)(O)C[C@H](O)CC(=O)O
0.0287	CC(C)c1nc(-c2cccc3ccccc23)cc(-c2ccc(F)cc2)c1C#CP(=O)(O)C[C@H](O)CC(=O)O
0.0809	CC(C)c1cc(-c2ccc(F)cc2)c(C#CP(=O)(O)C[C@H](O)CC(=O)O)c(C(C)C)n1
0.0756	CC(C)c1nc2c(c(-c3ccc(F)cc3)c1C#CP(=O)(O)C[C@H](O)CC(=O)O)Cc1ccccc1-2
0.0626	CC(C)c1nc(-c2ccccc2Cc2ccccc2)cc(-c2ccc(F)cc2)c1C#CP(=O)(O)C[C@H](O)CC(=O)O
0.0438	CC(C)c1nc(C23CC4CC(CC(C4)C2)C3)cc(-c2ccc(F)cc2)c1C#CP(=O)(O)C[C@H](O)CC(=O)O
0.0039	Cc1cc(F)ccc1-c1cc(-c2ccccc2)nc(C(C)C)c1/C=C/P(=O)(O)C[C@H](O)CC(=O)O
0.0156	CC(C)c1nc(-c2ccccc2)c(-c2ccccc2)c(-c2ccc(F)cc2)c1C#CP(=O)(O)C[C@H](O)CC(=O)O
0.0449	CC(C)c1nc(-c2ccccc2)c(F)c(-c2ccc(F)cc2)c1C#CP(=O)(O)C[C@H](O)CC(=O)O
0.0172	CC(C)c1nc(C(C)(C)C)cc(-c2ccc(F)cc2)c1CCP(=O)(O)C[C@H](O)CC(=O)O
0.022	Cc1cc(-c2cc(-c3ccccc3)nc(C(C)C)c2C#CP(=O)(O)C[C@H](O)CC(=O)O)ccc1F
0.0453	CC(C)c1cc(-c2ccccc2)nc(-c2ccc(F)cc2)c1/C=C/P(=O)(O)C[C@H](O)CC(=O)O
0.0025	Cc1c(-c2ccccc2)nc(C2CC2)c(/C=C/P(=O)(O)C[C@H](O)CC(=O)O)c1-c1ccc(F)cc1
0.0092	Cc1c(-c2ccccc2)nc(C(C)C)c(CCP(=O)(O)C[C@H](O)CC(=O)O)c1-c1ccc(F)cc1
0.0186	CC(C)c1nc2c(c(-c3ccc(F)cc3)c1CCP(=O)(O)C[C@H](O)CC(=O)O)CCCc1ccccc1-2
0.0013	CC(C)c1nc2c(c(-c3ccc(F)cc3)c1/C=C/P(=O)(O)C[C@H](O)CC(=O)O)CCCc1ccccc1-2
0.0149	CC(C)c1nc(C(c2ccccc2)c2ccccc2)cc(-c2ccc(F)cc2)c1C#CP(=O)(O)C[C@H](O)CC(=O)O

IC50 [µM]	SMILES
0.0846	CC(C)c1nc(-c2cccc3c2OCO3)cc(-c2ccc(F)cc2)c1C#CP(=O)(O)C[C@H](O)CC(=O)O
0.156	Cc1cc(F)ccc1-c1cc(-c2ccccc2)nc(C(C)C)c1C#CP(=O)(O)C[C@H](O)CC(=O)O
0.0798	CCc1nc(-c2ccccc2)c(C)c(-c2ccc(F)cc2)c1CCP(=O)(O)C[C@H](O)CC(=O)O
0.11	CCc1nc(-c2ccccc2)c(C)c(-c2ccc(F)cc2)c1C#CP(=O)(O)C[C@H](O)CC(=O)O
0.0909	O=C(O)C[C@@H](O)CP(=O)(O)C#Cc1c(-c2ccc(F)cc2)cc(-c2ccccc2)nc1C1CC1
0.0525	CC(C)c1nc2c(c(-c3ccc(F)cc3)c1C#CP(=O)(O)C[C@H](O)CC(=O)O)CCc1ccccc1-2
1.3	Cc1nc(-c2ccccc2)c(C)c(-c2ccc(F)cc2)c1C#CP(=O)(O)C[C@H](O)CC(=O)O
0.42	CC(C)c1cc(-c2ccccc2)nc(-c2ccc(F)cc2)c1C#CP(=O)(O)C[C@H](O)CC(=O)O
0.0146	CC(C)c1nc(-c2cccs2)cc(-c2ccc(F)cc2)c1C#CP(=O)(O)C[C@H](O)CC(=O)O
0.231	Cc1cc(-c2ccc(F)cc2)c(C#CP(=O)(O)C[C@H](O)CC(=O)O)c(C(C)C)n1
0.0047	CCc1nc(-c2ccccc2)c(C)c(-c2ccc(F)cc2)c1/C=C/P(=O)(O)C[C@H](O)CC(=O)O
0.0089	CC(C)c1nc(-c2cc(F)c(F)c(F)c2F)cc(-c2ccc(F)cc2)c1C#CP(=O)(O)C[C@H](O)CC(=O)O
0.0484	CC(C)c1nc(C2CCCCC2)cc(-c2ccc(F)cc2)c1C#CP(=O)(O)C[C@H](O)CC(=O)O
0.115	Cc1cc(F)ccc1-c1cc(-c2ccccc2)nc(C(C)C)c1CCP(=O)(O)C[C@H](O)CC(=O)O
0.0191	CCc1c(-c2ccccc2)nc(C(C)C)c(CCP(=O)(O)C[C@H](O)CC(=O)O)c1-c1ccc(F)cc1
0.0032	CC(C)c1nc(C(C)(C)C)cc(-c2ccc(F)cc2)c1/C=C/P(=O)(O)C[C@H](O)CC(=O)O
0.0042	CC(C)c1nc(C2CC2)cc(-c2ccc(F)cc2)c1C#CP(=O)(O)C[C@H](O)CC(=O)O
0.235	Cc1nc(-c2ccccc2)c(C)c(-c2ccc(F)cc2)c1CCP(=O)(O)C[C@H](O)CC(=O)O
0.0046	Cc1c(-c2ccccc2)nc(C2CC2)c(C#CP(=O)(O)C[C@H](O)CC(=O)O)c1-c1ccc(F)cc1
0.0092	Cc1c(-c2ccccc2)nc(C2CC2)c(CCP(=O)(O)C[C@H](O)CC(=O)O)c1-c1ccc(F)cc1
